Results: ChEMBL document CHEMBL1129302, “Quinazoline antifolate thymidylate synthase inhibitors: gamma-linked L-D, D-D, and D-L dipeptide analogues of 2-desamino-2-methyl-N10-propargyl-5,8-dideazafolic acid (ICI 198583)” (J Med Chem, 1996)
pIC50, pKi: −log10 of the molar value. Several values for one entry are separate records, joined by “and”; a condition that tells them apart may be missing. Equal entries are not always repeated.

Assays:
Thymidylate synthase [1] = biological target: T1, Thymidylate synthase (Mus musculus, UniProt P07607); assay: Inhibition of Thymidylate synthase activity in L1210 cells; type: cell-based
T1 sequence (P07607 whole entry): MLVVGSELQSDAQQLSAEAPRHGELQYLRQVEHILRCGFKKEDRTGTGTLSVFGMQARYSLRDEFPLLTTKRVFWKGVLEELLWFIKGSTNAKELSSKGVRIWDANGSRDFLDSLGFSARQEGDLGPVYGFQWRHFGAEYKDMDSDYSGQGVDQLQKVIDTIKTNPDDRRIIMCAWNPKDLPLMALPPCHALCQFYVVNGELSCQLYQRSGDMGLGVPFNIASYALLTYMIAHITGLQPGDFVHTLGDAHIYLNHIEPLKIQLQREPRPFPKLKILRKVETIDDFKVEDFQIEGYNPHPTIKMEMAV
Summary of the method: (§1)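 TS was partially purified from L1210 mouse leukemia cells that overproduce the enzyme through TS gene amplification. Inhibition was assayed with (±)-5,10-methylenetetrahydrofolic acid as cofactor at 200 µM.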

L1210 [2] = assay: Inhibition of L1210 cell growth; type: functional, cell-based, Mus musculus
L1210 (1565) [3] = assay: Inhibitory activity against L1210:1565 cell growth.; type: functional, cell-based, Mus musculus
WIL2 = assay: Inhibitory activity against human W1L2 cell growth; type: functional, cell-based
L1210 (RD1694) [4] = assay: Inhibitory activity against L1210:RD1694 cell growth.; type: functional, cell-based, Mus musculus
Mus musculus = species on record: Mus musculus; assay: Plasma concentration in mice.; type: ADME, organism-based; details: in vivo, read-out: Plasma concentration
L1210 [5] = assay: Inhibitory activity against L1210 cell growth.; type: functional, cell-based, Mus musculus
L1210 (RD1694) [6] = assay: Inhibitory activity against L1210:RD1694 cell growth; type: functional, cell-based, Mus musculus
Thymidylate synthase [7] = biological target: T1, Thymidylate synthase; assay: Binding affinity against L1210 Thymidylate synthase.; summary of the method: as §1
L1210 (1565) [8] = assay: Inhibitory activity against L1210:1565 cell growth; type: functional, cell-based; details: Mus musculus

Structure (SMILES)	pIC50 (Thymidylate synthase [1])	pIC50 (L1210 [2]; Mus musculus, L1210)	pIC50 (L1210 (1565) [3]; Mus musculus, L1210 (1565))	pIC50 (WIL2; Homo sapiens, WIL2)	also measured
C#CCN(Cc1ccc2nc(C)nc(O)c2c1)c1ccc(C(=O)N[C@@H](CCC(=O)NC(Cc2ccccc2)C(=O)O)C(=O)O)cc1 (stereo partly specified)	7.52	5.68	< 5.00	–	–
C#CCN(Cc1ccc2nc(C)nc(O)c2c1)c1ccc(C(=O)N[C@@H](CCC(=O)N[C@H](CCC(=O)O)C(=O)O)C(=O)O)c(F)c1	8.72	6.68	5.11	6.66	–
CCN(Cc1ccc2nc(C)nc(O)c2c1)c1ccc(C(=O)N[C@@H](CCC(=O)N[C@H](CCC(=O)O)C(=O)O)C(=O)O)cc1	7.77	5.44	–	–	–
C#CCN(Cc1ccc2nc(C)nc(O)c2c1)c1ccc(C(=O)N[C@@H](CCC(=O)N[C@H](CCCC(=O)O)C(=O)O)C(=O)O)cc1	–	–	4.57	6.66	pIC50 (L1210 (RD1694) [4]; Mus musculus, L1210 (RD1694)): 6.38; concentration (Mus musculus): 31 µM; pIC50 (L1210 [5]; Mus musculus, L1210): 7.10; pIC50 (L1210 [5]; l1210): 6.96; pIC50 (L1210 (RD1694) [6]; Mus musculus, L1210 (RD1694)): 6.36
C#CCN(Cc1ccc2nc(C)nc(O)c2c1)c1ccc(C(=O)N[C@@H](CCC(=O)N[C@H](CCC(=O)O)C(=O)O)C(=O)O)cc1	–	–	4.82	6.82	concentration (Mus musculus): 34 µM; pIC50 (L1210 (RD1694) [6]; Mus musculus, L1210 (RD1694)): 6.17
C#CCN(Cc1ccc2nc(C)nc(O)c2c1)c1ccc(C(=O)N[C@@H](CCC(=O)N[C@@H](Cc2ccccc2)C(=O)O)C(=O)O)cc1	7.74	5.36	–	–	pIC50 (L1210 (RD1694) [6]; Mus musculus, L1210 (RD1694)): 5.05
C#CCN(Cc1ccc2nc(C)nc(O)c2c1)c1ccc(C(=O)N[C@@H](CCC(=O)N[C@@H](C)C(=O)O)C(=O)O)cc1	7.89	6.21	–	–	pIC50 (L1210 (RD1694) [4]; Mus musculus, L1210 (RD1694)): 5.68; pIC50 (L1210 (RD1694) [4]; l1210 (rd1694)): 5.80; pIC50 (L1210 [2]; l1210): 6.10
C#CCN(Cc1ccc2nc(C)nc(O)c2c1)c1ccc(C(=O)N[C@@H](CCC(=O)N[C@@H](CCC(=O)O)C(=O)O)C(=O)O)cc1 [listing 1 of 2 here]	–	–	–	–	pIC50 (L1210 [2]; l1210): 5.47; pIC50 (WIL2; wil2): 5.62
C#CCN(Cc1cc2c(O)nc(C)nc2cc1C)c1ccc(C(=O)N[C@@H](CCC(=O)N[C@H](CCC(=O)O)C(=O)O)C(=O)O)cc1	8.72	6.68	5.11	6.64	–
C#CCN(Cc1ccc2nc(C)nc(O)c2c1)c1ccc(C(=O)N[C@@H](CCC(=O)N[C@@H](CCCC(=O)O)C(=O)O)C(=O)O)cc1	–	6.52	–	–	pIC50 (L1210 (RD1694) [6]; Mus musculus, L1210 (RD1694)): 5.54
Cc1nc(O)c2cc(CN(C)c3ccc(C(=O)N[C@@H](CCC(=O)N[C@H](CCC(=O)O)C(=O)O)C(=O)O)c(F)c3)c(C)cc2n1	8.70	6.59	–	–	–
C#CCN(Cc1cc2c(O)nc(C)nc2cc1C)c1ccc(C(=O)N[C@@H](CCC(=O)N[C@H](CCCC(=O)O)C(=O)O)C(=O)O)c(F)c1	9.25	6.89	4.92	6.52	pKi (Thymidylate synthase [7]): 9.92; pIC50 (WIL2; wil2): 6.72; pIC50 (L1210 (1565) [3]; l1210 (1565)): 5.09
C#CCN(Cc1ccc2nc(C)nc(O)c2c1)c1ccc(C(=O)N[C@@H](CCC(=O)N[C@H](C)C(=O)O)C(=O)O)cc1	7.92	6.37	–	6.82	pIC50 (L1210 (1565) [8]): 4.80; pIC50 (L1210 (RD1694) [6]; Mus musculus, L1210 (RD1694)): 6.06
Cc1nc(O)c2cc(CN(C)c3ccc(C(=O)N[C@@H](CCC(=O)N[C@H](CCC(=O)O)C(=O)O)C(=O)O)c(F)c3)ccc2n1	8.06	6.19	4.68	6.05	–
C#CCN(Cc1ccc2nc(C)nc(O)c2c1)c1ccc(C(=O)N[C@H](CCC(=O)N[C@H](CCC(=O)O)C(=O)O)C(=O)O)cc1	–	5.89	4.00	5.85	–
C#CCN(Cc1ccc2nc(C)nc(O)c2c1)c1ccc(C(=O)N[C@@H](CCC(=O)N[C@@H](CCC(=O)O)C(=O)O)C(=O)O)cc1 [listing 2 of 2 here]	–	–	–	–	pIC50 (L1210 [2]; l1210): 6.80; pIC50 (WIL2; wil2): 7.05 and 7.13; pIC50 (L1210 (1565) [3]; l1210 (1565)): 5.30; pIC50 (L1210 (RD1694) [6]; l1210 (rd1694)): 5.54
Cc1nc(O)c2cc(CN(C)c3ccc(C(=O)N[C@@H](CCC(=O)N[C@H](CCC(=O)O)C(=O)O)C(=O)O)cc3)c(C)cc2n1	8.34	6.24	–	6.55	pIC50 (L1210 (1565) [8]): 4.72
C#CCN(Cc1cc2c(O)nc(C)nc2cc1C)c1ccc(C(=O)N[C@@H](CCC(=O)N[C@H](CCC(=O)O)C(=O)O)C(=O)O)c(F)c1	9.40	6.70	5.17	6.77	concentration (Mus musculus): 32 µM; pKi (Thymidylate synthase [7]): 9.72; pIC50 (WIL2; wil2): 7.03; pIC50 (L1210 (1565) [3]; l1210 (1565)): 5.06
Cc1nc(O)c2cc(CN(C)c3ccc(C(=O)N[C@@H](CCC(=O)N[C@H](CCC(=O)O)C(=O)O)C(=O)O)cc3)ccc2n1	7.47	5.49	–	–	concentration (Mus musculus): 17 µM
